Measurements reported in ChEMBL document CHEMBL5316351, “Development of a Covalent Inhibitor of c-Jun N-Terminal Protein Kinase (JNK) 2/3 with Selectivity over JNK1” (J Med Chem, 2023).
Calls of active or inactive are those of the source. The rule behind the calls is not given here.

How the values were obtained:
[1] = biological target: Mitogen-activated protein kinase 8 (Homo sapiens, UniProt P45983); test: Inhibition of His-tagged human recombinant JNK1 expressed in insect cells incubated for 1 hr in presence of ATP by Z'-Lyte assay; set-up: species or system Insect cell
[2] = biological target: T1, Mitogen-activated protein kinase 9 (Homo sapiens, UniProt P45984); test: Inhibition of His-tagged human recombinant JNK2 expressed in baculovirus expression system incubated for 1 hr in presence of ATP by Z'-Lyte assay
Homo sapiens [3] = species: Homo sapiens; test: Selectivity ratio of IC50 for His-tagged human recombinant JNK1 expressed in insect cells to His-tagged human recombinant JNK2 expressed in baculovirus expression system
How it was run: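 Z′-Lyte kinase assays of JNK1 and JNK2 with 100 μM ATP and 1 h compound incubation. Fixed time point IC50 was determined in duplicate. The selectivity ratio is JNK1 IC50 over JNK2 IC50.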

[4] = biological target: Epidermal growth factor receptor (Homo sapiens) (UniProt P00533); test: Inhibition of EGFR (unknown origin)
Homo sapiens [5] = species: Homo sapiens; test: Inhibition of CK1 (unknown origin)
[6] = biological target: Epithelial discoidin domain-containing receptor 1 (Homo sapiens) (UniProt Q08345); test: Inhibition of DDR1 (unknown origin)
[7] = biological target: CDK7/Cyclin H/MNAT1 (Homo sapiens) (UniProt P51946+P50613+P51948); test: Inhibition of CDK7/Cyclin H/MAT1 (unknown origin); format: protein-complex assay
[8] = biological target: T2, Aurora kinase A (Homo sapiens) (UniProt O14965); test: Inhibition of Aurora A kinase (unknown origin)
T2 sequence (whole entry): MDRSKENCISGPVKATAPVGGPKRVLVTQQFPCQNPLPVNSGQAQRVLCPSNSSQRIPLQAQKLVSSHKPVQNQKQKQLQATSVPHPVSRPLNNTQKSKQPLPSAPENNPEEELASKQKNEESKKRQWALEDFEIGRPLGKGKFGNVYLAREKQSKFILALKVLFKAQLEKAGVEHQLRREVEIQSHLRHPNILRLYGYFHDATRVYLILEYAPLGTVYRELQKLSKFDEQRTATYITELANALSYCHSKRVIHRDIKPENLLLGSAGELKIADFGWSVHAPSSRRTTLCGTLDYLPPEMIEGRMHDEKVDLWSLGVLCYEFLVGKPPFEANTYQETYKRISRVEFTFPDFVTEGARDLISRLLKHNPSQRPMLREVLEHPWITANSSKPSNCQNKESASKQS

[9] = biological target: Aurora kinase B (Homo sapiens) (UniProt Q96GD4); test: Inhibition of Aurora B kinase (unknown origin)
[10] = biological target: T3, Mitogen-activated protein kinase 14 (Homo sapiens, UniProt Q16539); test: Inhibition of Nano-Luc fused p38alpha (unknown origin) expressed in HEK293T cells pretreated for 3 hrs followed by K5-tarcer addition and measured after 1 hr by NanoBRET assay; format: cell-based; conditions: time 4.0 hrs
[11] = biological target: T1, Mitogen-activated protein kinase 9; test: Inhibition of Nano-Luc fused JNK2 (unknown origin) expressed in HEK293T cells pretreated for 3 hrs followed by K5-tarcer addition and measured after 1 hr by NanoBRET assay; format: cell-based
MM1.S = test: Antiproliferative activity against human MM1.S cells assessed as inhibition of cell growth rate measured after 72 hrs by CellTiter-Glo luminescent assay; format: functional
[12] = biological target: T3, Mitogen-activated protein kinase 14; test: Inhibition of GST-tagged human recombinant p38alpha expressed in Escherichia coli by Z'-LYTE assay
[13] = Antiproliferative activity against human HAP1 cells assessed as inhibition of cell growth incubated for 3 days by CellTiter-Glo luminescent assay; format: functional, cell-based; conditions: HAP1, 72 h
[14] = biological target: T4, 1-phosphatidylinositol 3-phosphate 5-kinase (Homo sapiens, UniProt Q9Y2I7); test: Inhibition of Nano-Luc fused PIKFYVE (unknown origin) expressed in HEK293T cells pretreated for 3 hrs followed by K8-tarcer addition and measured after 1 hr by NanoBRET assay; format: cell-based
[15] = biological target: T4, 1-phosphatidylinositol 3-phosphate 5-kinase; test: Inhibition of PIKFYVE in human MDA-MB-231 cells assessed as vacuole formation at 4 uM measured after 3 days by bright field microscopy; format: cell-based; conditions: time 3.0 day
How it was run: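 MDA-MB-231 cells (DMEM, 10% FBS) seeded, next day treated with inhibitor or DMSO; after 3 days imaged by bright-field microscopy at 20× for vacuoles.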

T1 sequence (P45984 whole entry): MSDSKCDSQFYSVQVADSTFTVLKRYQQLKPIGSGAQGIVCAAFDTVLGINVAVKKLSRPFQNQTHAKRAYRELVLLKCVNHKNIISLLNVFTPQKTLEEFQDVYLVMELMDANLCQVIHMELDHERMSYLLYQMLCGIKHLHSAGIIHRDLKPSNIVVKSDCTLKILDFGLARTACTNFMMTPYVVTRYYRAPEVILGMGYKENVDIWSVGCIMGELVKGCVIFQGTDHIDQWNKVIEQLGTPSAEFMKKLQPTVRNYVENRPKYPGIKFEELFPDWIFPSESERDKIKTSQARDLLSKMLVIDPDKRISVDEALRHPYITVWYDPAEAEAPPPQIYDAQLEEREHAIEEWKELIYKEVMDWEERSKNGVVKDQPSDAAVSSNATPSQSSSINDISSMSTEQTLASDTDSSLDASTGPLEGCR
Mitogen-activated protein kinase 8, sequence (P45983 whole entry): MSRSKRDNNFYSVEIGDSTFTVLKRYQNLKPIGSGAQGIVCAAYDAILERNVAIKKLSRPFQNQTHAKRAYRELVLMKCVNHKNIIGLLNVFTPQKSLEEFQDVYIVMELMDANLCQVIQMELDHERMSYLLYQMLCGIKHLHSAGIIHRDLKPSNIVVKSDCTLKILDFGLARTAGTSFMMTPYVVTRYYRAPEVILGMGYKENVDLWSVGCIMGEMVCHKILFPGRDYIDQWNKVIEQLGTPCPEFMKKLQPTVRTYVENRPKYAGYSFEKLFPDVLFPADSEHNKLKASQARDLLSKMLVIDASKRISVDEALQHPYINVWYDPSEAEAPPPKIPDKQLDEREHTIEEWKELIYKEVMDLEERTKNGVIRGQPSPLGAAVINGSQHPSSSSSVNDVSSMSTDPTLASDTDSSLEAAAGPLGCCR
T4 sequence (Q9Y2I7 whole entry, the tested form may be a part): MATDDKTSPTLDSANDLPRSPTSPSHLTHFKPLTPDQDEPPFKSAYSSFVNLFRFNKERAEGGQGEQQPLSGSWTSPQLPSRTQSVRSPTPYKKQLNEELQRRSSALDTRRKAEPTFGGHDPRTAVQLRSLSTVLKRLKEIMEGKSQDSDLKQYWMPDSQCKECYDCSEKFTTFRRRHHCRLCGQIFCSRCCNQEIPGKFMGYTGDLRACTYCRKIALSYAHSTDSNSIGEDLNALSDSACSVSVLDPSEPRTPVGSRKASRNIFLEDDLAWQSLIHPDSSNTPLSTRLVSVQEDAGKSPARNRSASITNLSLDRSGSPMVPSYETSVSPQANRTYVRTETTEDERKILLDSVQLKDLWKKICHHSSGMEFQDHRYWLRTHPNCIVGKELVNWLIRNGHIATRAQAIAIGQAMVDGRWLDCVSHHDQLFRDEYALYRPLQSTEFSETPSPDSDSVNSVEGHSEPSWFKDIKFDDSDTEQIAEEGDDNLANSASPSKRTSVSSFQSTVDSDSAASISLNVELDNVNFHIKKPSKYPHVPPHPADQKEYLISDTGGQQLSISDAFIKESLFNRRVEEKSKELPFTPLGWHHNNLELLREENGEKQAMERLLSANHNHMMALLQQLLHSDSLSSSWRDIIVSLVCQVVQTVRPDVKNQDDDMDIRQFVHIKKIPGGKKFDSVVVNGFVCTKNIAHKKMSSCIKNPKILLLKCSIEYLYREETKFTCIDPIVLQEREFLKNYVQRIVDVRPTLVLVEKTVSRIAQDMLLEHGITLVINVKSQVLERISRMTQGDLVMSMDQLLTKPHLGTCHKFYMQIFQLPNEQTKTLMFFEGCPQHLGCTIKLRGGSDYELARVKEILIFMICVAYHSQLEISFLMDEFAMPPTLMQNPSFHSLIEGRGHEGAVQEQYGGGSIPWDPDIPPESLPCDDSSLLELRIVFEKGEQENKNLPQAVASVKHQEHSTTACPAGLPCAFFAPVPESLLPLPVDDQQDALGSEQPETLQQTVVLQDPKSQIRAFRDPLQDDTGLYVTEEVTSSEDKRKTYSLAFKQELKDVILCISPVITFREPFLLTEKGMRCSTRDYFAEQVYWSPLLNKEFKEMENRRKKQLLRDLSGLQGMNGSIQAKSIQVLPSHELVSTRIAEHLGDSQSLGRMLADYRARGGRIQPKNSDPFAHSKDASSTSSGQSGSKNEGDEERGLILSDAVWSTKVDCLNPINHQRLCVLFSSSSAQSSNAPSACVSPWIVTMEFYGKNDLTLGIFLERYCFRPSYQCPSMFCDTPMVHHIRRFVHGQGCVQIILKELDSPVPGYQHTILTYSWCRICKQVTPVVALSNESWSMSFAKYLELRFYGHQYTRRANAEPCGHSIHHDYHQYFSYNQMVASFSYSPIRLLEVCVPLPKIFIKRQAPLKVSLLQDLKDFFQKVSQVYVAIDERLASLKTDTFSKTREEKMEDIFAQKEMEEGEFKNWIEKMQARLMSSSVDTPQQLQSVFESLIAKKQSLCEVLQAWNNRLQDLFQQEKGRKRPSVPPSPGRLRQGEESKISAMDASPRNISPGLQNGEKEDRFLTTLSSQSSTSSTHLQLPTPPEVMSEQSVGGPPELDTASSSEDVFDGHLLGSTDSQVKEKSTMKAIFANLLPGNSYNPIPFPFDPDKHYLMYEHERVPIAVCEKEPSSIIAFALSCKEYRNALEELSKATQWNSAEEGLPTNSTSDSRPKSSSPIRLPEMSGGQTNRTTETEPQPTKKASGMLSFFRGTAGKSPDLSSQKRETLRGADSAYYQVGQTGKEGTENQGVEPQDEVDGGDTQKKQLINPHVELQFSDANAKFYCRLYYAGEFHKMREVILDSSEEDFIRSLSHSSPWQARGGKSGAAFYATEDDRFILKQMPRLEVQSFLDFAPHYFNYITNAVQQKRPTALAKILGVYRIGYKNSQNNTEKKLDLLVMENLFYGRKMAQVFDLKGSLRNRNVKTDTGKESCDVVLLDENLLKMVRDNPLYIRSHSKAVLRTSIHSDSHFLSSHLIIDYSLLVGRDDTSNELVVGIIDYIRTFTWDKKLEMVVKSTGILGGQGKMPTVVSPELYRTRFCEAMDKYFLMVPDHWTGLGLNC
T3 sequence (Q16539 whole entry, the tested form may be a part): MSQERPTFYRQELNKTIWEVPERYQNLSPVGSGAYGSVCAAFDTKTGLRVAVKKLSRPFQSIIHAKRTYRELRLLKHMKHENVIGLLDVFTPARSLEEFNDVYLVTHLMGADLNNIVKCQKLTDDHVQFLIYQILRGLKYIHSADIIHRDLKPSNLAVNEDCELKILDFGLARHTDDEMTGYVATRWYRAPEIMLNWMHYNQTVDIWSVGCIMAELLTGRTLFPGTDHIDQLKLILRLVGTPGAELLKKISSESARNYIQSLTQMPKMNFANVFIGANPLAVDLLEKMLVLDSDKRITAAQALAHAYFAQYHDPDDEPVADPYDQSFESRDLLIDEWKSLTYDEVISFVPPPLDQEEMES
Aurora kinase B (Homo sapiens), sequence (Q96GD4 whole entry, the tested form may be a part): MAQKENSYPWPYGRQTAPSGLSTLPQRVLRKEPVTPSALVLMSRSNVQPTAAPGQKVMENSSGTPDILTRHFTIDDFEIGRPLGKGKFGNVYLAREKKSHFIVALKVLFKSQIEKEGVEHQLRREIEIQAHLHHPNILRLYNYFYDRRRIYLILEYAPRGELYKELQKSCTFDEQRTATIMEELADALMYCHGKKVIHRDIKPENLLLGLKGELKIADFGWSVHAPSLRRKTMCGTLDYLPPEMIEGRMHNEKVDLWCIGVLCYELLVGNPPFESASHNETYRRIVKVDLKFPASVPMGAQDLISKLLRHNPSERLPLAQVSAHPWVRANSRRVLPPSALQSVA
Epithelial discoidin domain-containing receptor 1 (Homo sapiens), sequence (Q08345 whole entry, the tested form may be a part): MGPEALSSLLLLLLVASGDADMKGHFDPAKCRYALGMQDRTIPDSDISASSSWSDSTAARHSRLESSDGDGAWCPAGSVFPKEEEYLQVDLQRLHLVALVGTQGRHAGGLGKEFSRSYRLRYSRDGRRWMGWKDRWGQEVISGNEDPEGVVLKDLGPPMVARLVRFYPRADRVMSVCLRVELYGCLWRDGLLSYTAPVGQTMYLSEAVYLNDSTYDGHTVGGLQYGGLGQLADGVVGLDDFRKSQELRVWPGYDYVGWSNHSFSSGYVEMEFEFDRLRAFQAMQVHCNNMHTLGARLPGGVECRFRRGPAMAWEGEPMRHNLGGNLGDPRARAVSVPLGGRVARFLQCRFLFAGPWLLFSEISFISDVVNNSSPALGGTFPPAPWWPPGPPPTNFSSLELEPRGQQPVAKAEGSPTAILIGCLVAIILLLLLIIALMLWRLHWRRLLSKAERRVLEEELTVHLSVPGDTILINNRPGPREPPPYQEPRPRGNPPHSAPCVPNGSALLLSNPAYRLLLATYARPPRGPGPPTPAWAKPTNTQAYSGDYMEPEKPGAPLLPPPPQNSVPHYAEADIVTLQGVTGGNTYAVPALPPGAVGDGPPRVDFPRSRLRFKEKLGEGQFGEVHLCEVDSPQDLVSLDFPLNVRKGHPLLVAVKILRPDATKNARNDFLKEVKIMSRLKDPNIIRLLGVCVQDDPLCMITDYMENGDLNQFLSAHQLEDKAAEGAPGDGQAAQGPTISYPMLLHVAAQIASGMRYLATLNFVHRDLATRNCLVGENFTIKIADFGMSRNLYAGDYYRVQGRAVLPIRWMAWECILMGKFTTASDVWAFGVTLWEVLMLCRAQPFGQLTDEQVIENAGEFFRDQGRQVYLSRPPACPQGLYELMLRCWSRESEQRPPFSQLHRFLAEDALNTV

Structure (SMILES) | IC50 [1] [nM] | IC50 [2] [nM] | Ratio IC50 (Homo sapiens [3]) | also measured
Cc1ccc2c(-c3ccnc(N[C@H]4CCN(C(=O)c5ccc(NC(=O)/C=C/CN(C)C)cc5)C4)n3)c(-c3ccccc3)nn2c1 | 18 | 1 | 18 | –
CN(C)C/C=C/C(=O)Nc1ccc(C(=O)N2CC[C@H](Nc3nccc(-c4c(-c5ccc(Cl)cc5)nn5ccccc45)n3)C2)cc1 | 62 | 7 | 9 | –
CN(C)C/C=C/C(=O)Nc1ccc(C(=O)N2CCC[C@@H](Nc3nccc(-c4c(-c5ccccc5)nn5ccccc45)n3)C2)cc1 | 470 | 17 | 28 | –
Cc1cccn2nc(-c3ccccc3)c(-c3ccnc(N[C@H]4CCN(C(=O)c5ccc(NC(=O)/C=C/CN(C)C)cc5)C4)n3)c12 | – | – | 8 | –
C[C@H]1CN(C(=O)c2ccc(NC(=O)CCCN(C)C)cc2)C[C@H]1Nc1nccc(-c2c(-c3ccccc3)nn3ccccc23)n1 | – | – | – | inhibition [10]: Active; IC50 [11]: 1700 nM; Activity (MM1.S): inactive; IC50 [12]: 15 nM
O=c1ncn2nc(Sc3ccc(F)cc3F)ccc2c1-c1c(Cl)cccc1Cl [NEFLAMAPIMOD] | – | – | – | IC50 [13]: 10000 nM
CN(C)CCCC(=O)Nc1ccc(C(=O)N2CC[C@H](Nc3nccc(-c4c(-c5ccccc5)nn5ccccc45)n3)C2)cc1 | – | – | – | IC50 [14]: > 3000 nM; inhibition [15]: inactive

Second part, led by results:

IC50 [1] [nM] | IC50 [2] [nM] | Structure (SMILES) | Ratio IC50 (Homo sapiens [3]) | also measured
10 | 2 | CN(C)C/C=C/C(=O)Nc1ccc(C(=O)N2CC[C@@H](Nc3nccc(-c4c(-c5ccccc5)nn5ccccc45)n3)C2)cc1 | 5 | –
3050 | 483 | CN(C)C/C=C/C(=O)Nc1ccc(C(=O)N2CC[C@H](Nc3ncc(Cl)c(-c4c(-c5ccccc5)nn5ccccc45)n3)C2)cc1 | 6 | –
724 | 8.3 | CN(C)C/C=C/C(=O)Nc1ccc(C(=O)Nc2cccc(Nc3nccc(-c4c(-c5ccccc5)nn5ccccc45)n3)c2)cc1 | – | inhibition [4]: Active; inhibition (Homo sapiens [5]): Active; inhibition [6]: Active; inhibition [7]: Active; inhibition [8]: Active; inhibition [9]: Active
